Compound activity from PubChem.
Compounds with a hit are over-represented: about 1.6% of the library has one in this group of screens.
MT1-MMP act inh: inhibitors of human MT1-MMP activation; GFP/RFP ratio change, % at 20 µM; HT1080 RFP-PRO-GFP cells, GFP/RFP ratio fluorescence, overnight; percent of plate control window, DMSO zero; 360,000 compounds, 0.061% hits; P50281;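 active means GFP/RFP ratio change of at least 30% with cell ATP level not reduced by more than half and red fluorescence within 50% of control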
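Assay system: RFP-PRO-GFP reporter HT1080 cells; read-out basis: GFP/RFP fluorescence ratio; benchmarks: DMSO wells and RFP-L50D-GFP cells; doses: 20 µM single dose, 1% DMSO; schedule: overnight cell settling, then overnight compound exposure, 37 °C, 5% CO2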
SKN-1 inh: C. elegans SKN-1 inhibition; AID 624304; inhibition, % at 21.8 µM; 360,000 compounds, 0.49% hits; C. elegans VP596 Pgst-4::GFP/RFP ratio, acrylamide-induced, 24 h;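 active means interference check ratio from 0.5 to 1.5 plus GFP to RFP signal ratio inhibition reaching or exceeding a fixed threshold, cut at about 30% in these data, passing the limit was not always enough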
p-CIP stab down: compounds decreasing mouse p/CIP protein stability. decrease of EGFP signal, % at 10 µM. F442A p/CIP-EGFP cells, EGFP fluorescence, 16 h. Q05BA5. AID 1984. 290,000 compounds, 0.01% hits;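 active means EGFP signal decrease of at least 30% at 10 µM or well 3 SD below plate mean, unless failing retest; inactive means the rest, including hits failing retest or dose response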
Target sequence (Q05BA5 1-1403): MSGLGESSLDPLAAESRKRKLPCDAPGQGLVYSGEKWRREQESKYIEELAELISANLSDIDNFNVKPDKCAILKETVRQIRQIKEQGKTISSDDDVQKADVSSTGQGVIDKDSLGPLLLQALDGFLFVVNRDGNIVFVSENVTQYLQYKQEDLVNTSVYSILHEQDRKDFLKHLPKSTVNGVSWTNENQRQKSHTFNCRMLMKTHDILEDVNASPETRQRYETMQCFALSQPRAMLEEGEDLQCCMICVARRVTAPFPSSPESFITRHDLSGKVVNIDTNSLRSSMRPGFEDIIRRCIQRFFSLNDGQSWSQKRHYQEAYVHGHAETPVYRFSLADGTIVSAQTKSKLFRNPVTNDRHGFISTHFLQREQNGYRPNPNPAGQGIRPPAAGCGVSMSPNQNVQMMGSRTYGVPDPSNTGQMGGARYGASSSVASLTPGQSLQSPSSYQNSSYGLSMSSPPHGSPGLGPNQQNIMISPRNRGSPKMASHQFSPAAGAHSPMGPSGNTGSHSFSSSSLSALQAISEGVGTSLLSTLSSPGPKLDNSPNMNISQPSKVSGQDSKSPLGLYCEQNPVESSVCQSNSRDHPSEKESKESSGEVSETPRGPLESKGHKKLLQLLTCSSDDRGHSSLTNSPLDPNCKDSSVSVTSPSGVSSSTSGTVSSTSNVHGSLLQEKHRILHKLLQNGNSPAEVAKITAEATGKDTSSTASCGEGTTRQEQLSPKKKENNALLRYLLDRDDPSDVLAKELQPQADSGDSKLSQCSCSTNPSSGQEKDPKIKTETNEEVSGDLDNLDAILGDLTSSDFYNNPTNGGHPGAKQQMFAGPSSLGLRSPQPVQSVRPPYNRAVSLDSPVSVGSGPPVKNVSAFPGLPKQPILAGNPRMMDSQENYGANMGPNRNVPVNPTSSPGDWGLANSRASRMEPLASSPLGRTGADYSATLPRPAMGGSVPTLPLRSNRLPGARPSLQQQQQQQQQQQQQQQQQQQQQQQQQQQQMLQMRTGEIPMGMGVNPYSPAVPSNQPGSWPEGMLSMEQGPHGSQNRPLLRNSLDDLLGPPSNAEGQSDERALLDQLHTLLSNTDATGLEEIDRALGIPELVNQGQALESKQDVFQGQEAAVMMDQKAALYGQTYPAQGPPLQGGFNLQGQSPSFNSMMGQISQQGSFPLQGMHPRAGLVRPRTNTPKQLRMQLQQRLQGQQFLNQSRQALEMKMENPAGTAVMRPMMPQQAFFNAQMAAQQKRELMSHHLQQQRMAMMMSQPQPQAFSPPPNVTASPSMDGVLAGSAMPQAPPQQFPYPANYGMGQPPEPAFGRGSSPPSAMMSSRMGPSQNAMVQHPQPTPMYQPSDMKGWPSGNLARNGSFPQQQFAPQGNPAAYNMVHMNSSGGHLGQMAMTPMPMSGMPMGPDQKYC
MsrA act: bovine methionine sulfoxide reductase A activation; activation, % at 10.6 µM; 360,000 compounds, 0.3% hits; purified bovine MsrA, absorbance read-out; in the data active means activation above about 7.5%;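 further: 0% = vehicle and 100% = reference activator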
MsrA inh: inhibitors of bovine MsrA; purified bovine MsrA, absorbance read-out; inhibition, % at 15.5 µM; 360,000 compounds, 0.75% hits; in the data active means inhibition above about 4.5%;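 further: 0% = vehicle wells with enzyme and 100% = reference inhibitor wells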
MsrA act confirm: confirmation of bovine methionine sulfoxide reductase A activators; shares compounds with MsrA act; purified bovine MsrA, absorbance read-out; activation, % at 10.6 µM; 1,000 compounds, 12% hits; AID 602270; in the data active means activation above about 4%;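 further: enzyme coupled to thioredoxin and thioredoxin reductase with NADPH; 0% = vehicle wells and 100% = reference activator wells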
The depositor's hits bear a star; nt = no result given.

SMILES	MT1-MMP act inh	SKN-1 inh	p-CIP stab down	MsrA act	MsrA inh	MsrA act confirm
COc1ccc(-c2cc(NC(=O)Cc3c[nH]c4ccccc34)ccc2Nc2cccnc2)cc1F	nt	nt	nt	nt	1	nt
CC1CCCCN1C(=O)CSc1nnc(-c2ccco2)n1C (stereo not drawn)	1	5	-5	26*	1	-1
O=C(Nc1nc2c(s1)CN(Cc1ccccc1)CC2)C1CCC1	-2	22	-14	2	-1	nt
O=c1cc(N2CCC3(CC2)OCCO3)[nH]c(=O)n1C1CCCCC1	6	9	-24	9.6*	-1	-2
O=S(=O)(c1cccs1)N1CCCc2nc(-c3ccc(F)cc3)ccc21	nt	nt	nt	nt	-1	nt
O=C(COC(=O)c1ccc([N+](=O)[O-])s1)Nc1cccc(S(=O)(=O)NC2=NCCCCC2)c1	0	12	-9	9.8*	3	4.4*
O=C(COC(=O)Cc1ccsc1)Nc1ccccc1	3	-3	-8	25*	1	2
O=C1NC(Cc2ccccc2)c2nc3cc(F)c(F)cc3c(=O)n2-c2ncccc21 (stereo not drawn)	-4	5	nt	9.7*	1	1
O=C(/C=C(\Nc1cc(Cl)c(F)c(Cl)c1)c1ccccc1)c1ccccc1	nt	nt	nt	nt	1	nt
O=c1c2ccccc2nnn1Cc1ccc(F)cc1	-1	16	4	-4	0	nt
O=C(NCc1ccccc1)[C@H]1CCCN1C(=O)[C@H]1CCCN1C(=O)c1ccc(F)c(F)c1	nt	nt	nt	nt	-1	nt
CCCCNC(=O)OCC(CC)NC(=O)OC(C)C (stereo not drawn)	1	17	-9	-3	-1	nt
CCOC(=O)c1ccc(NC(=O)c2cc(F)c(F)cc2Cl)cc1	3	-2	-6	8.7*	1	1
COC(=O)c1cc(C)nc2c1c(C)nn2-c1ccccc1	-3	17	nt	13*	0	1
CCCN1C(=O)c2n[nH]c(C)c2C1c1ccc(Br)cc1 (stereo not drawn)	nt	nt	nt	nt	-1	nt
Cc1ccc(NC(=O)CCC(=O)NNC(=O)NC23CC4CC(CC(C4)C2)C3)cc1C	1	-2	8	9.0*	1	0
CCC1CSC(Nc2ccc(C(=O)/C=C/c3ccc(Oc4ccccc4)cc3)cc2)=N1 (stereo not drawn)	-5	15	-4	-5	2	nt
S=c1[nH]nc2ccc3ccccc3n12	7	-15	nt	11*	2	2
O=S1(=O)N[C@H](c2ccccc2)COc2cc(Br)ccc21	nt	nt	nt	nt	0	nt
COc1ccc(OC)c(S(=O)(=O)CC(=O)c2cc3ccccc3oc2=O)c1	nt	nt	nt	nt	0	nt
CN(C)C(=O)C[C@H]1C[C@@H]2c3cc(NC(=O)NC4CCCC4)ccc3O[C@@H]2[C@@H](CO)O1	nt	nt	nt	nt	0	nt
CC1(C)CNC(=O)c2sc(N3CCCCC3)nc2C1	1	13	0	8.0*	0	-2
CCN1C[C@@H]2[C@@H]3C(=O)N(Cc4ccccc4)C(=O)[C@@H]3[C@](CC)(C1=O)N2C(=O)c1ccc(Cl)cc1	nt	nt	nt	nt	0	nt
C=CCN1C(=O)c2ccccc2C1(O)Cc1ccccc1 (stereo not drawn)	1	18	-10	11*	0	-4
Cc1c(C(=O)/C=C/c2cccs2)oc2ccc(F)cc12	-10	52*	-1	-4	1	nt
SMILES	MT1-MMP act inh	SKN-1 inh	p-CIP stab down	MsrA act	MsrA inh	MsrA act confirm
Nc1ncnc2nc(SCc3ccccc3)[nH]c12	2	3	9	7.8*	0	0
Cc1ccc(-n2[nH]c(C)c(C=Nc3ccc4[nH]c(=O)[nH]c4c3)c2=O)cc1	19	8	-6	7.8*	3	0
Cc1noc(C)c1S(=O)(=O)N1CCCc2nc(-c3ccccc3)ccc21	nt	nt	nt	nt	0	nt
O=C(COC(=O)CCCNC(=O)c1ccc(Cl)cc1)NC1CC1	1	-19	7	7.9*	0	-2
C=C1CCC[C@]2(C)C[C@H]3OC(=O)C(CNCCN(CC)CC)[C@H]3CC12 (stereo partly drawn)	-11	-2	2	8.4*	-1	-1
O=S(=O)(NCc1ccc(Cl)c(Cl)c1)c1cc(Cl)ccc1N1CC[C@@H](O)C1	nt	nt	nt	nt	-1	nt
COC(=O)c1cc2c(c3c4cc(OC)ccc4n(C(=O)c4ccccc4)c13)C(=O)N(Cc1ccco1)C2	nt	nt	nt	nt	1	nt
O=[N+]([O-])c1ccc(N=Nc2ccc(O)cc2O)cc1	1	-4	-9	0	0	nt
Nc1[nH]c(C(=O)c2ccccc2)c(-c2ccc3ccccc3c2)c1C(=O)NCc1ccc(F)cc1	nt	nt	nt	nt	0	nt
CCCc1cc(=O)oc2c(CN3CCN(C)CC3)c(O)c(Cl)cc12	2	-18	-7	13*	2	0
O=C(COC(=O)c1ccc([N+](=O)[O-])s1)NC(c1ccccc1)c1ccccc1	3	0	-2	17*	2	6.0*
CCN(C(=O)CSc1nc2nc(C)cc(C)n2n1)c1cccc(C)c1	9	-19	6	-10	0	nt
COC(=O)c1c(NC(=O)COC(=O)c2ccc(O)cc2)sc2c1CCCCC2	-6	3	-6	-3	1	nt
CC(C)(C)C(=O)c1c(N)[nH]c(C(=O)c2ccccc2)c1-c1ccc([N+](=O)[O-])cc1	nt	nt	nt	nt	0	nt
O=C1C(Cl)=C(NCCc2ccccc2)C(=O)c2ccccc21	-54	28	nt	1	0	nt
O=S1(=O)CCOC[C@H](c2ccccc2)N1Cc1cccc(F)c1	1	29	-15	11*	0	-1
COc1cccc(C2NC(=S)NC(C)=C2C(C)=O)c1 (stereo not drawn)	nt	nt	nt	nt	2	nt
Clc1ccccc1N=Nc1ccccn1	-72	24	nt	34*	0	0
COc1ccc(C2CC(c3cccs3)=Nc3ccccc3S2)cc1 (stereo not drawn)	-1	1	-11	10*	3	-1
C=CCN(C(=O)c1ccccc1)C1CCS(=O)(=O)C1 (stereo not drawn)	-2	18	-5	-2	-1	nt
COCc1[nH]nc2c1C(c1ccccc1)NC2=O (stereo not drawn)	nt	nt	nt	nt	1	nt
COC(=O)C1=C(C)N(C)C(=NCc2ccc(OC)cc2)NC1c1cccc(F)c1 (stereo not drawn)	nt	nt	nt	nt	-1	nt
CCOC(=O)/C=C(\C)Sc1cc(=O)oc2ccccc12	-8	3	-16	-4	0	nt
C=CCNC(=O)c1nc2ccccc2s1	1	-11	3	9.6*	-1	-1
CCOc1cc(C)c(Cl)cc1S(=O)(=O)NCc1ccc2c(c1)OCO2	1	7	-16	7.8*	1	2
O=C(N[C@@H](Cc1cccnc1)C(=O)N1CCC[C@H]1C(=O)NCCc1ccccc1Cl)C1CC1	nt	nt	nt	nt	3	nt
